Test results taken from ChEMBL document CHEMBL1122115, “Antimalarials. 13. 5-Alkoxy analogues of 4-methylprimaquine” (1982).

Assays:
Assay type in all cases: functional
Mus musculus [1] = assay: Antimalarial activity against Plasmodium berghei in mice (Mus musculus) at 160 mg/kg dose administered subcutaneously; toxic; conditions: route subcutaneous
Method in brief: (§1)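 Primary mouse screen: groups of five mice infected with a lethal dose of P. berghei 3 days before drug administration. Drug given subcutaneously, routinely in sesame or peanut oil. Mean survival time compared with infected untreated controls; extension in survival time (ΔMST) taken as antimalarial activity.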

Mus musculus [2] = assay: Antimalarial activity against Plasmodium berghei in mice (Mus musculus) at 20 mg/kg dose administered subcutaneously; active/3 toxic; conditions: route subcutaneous; method in brief: as §1
Mus musculus [3] = assay: Antimalarial activity against Plasmodium berghei in mice (Mus musculus) at 40 mg/kg dose administered subcutaneously; toxic; conditions: route subcutaneous; method in brief: as §1
Mus musculus [4] = assay: Antimalarial activity against Plasmodium berghei in mice (Mus musculus) at 640 mg/kg dose administered subcutaneously; toxic; conditions: route subcutaneous; method in brief: as §1
Plasmodium cynomolgi [5] = assay: Radio curative antimalarial activity against Plasmodium cynomolgi in rhesus monkey at 0.5 mg/kg (base/day) peroral dose; cured 1 of 1; conditions: route oral
Plasmodium cynomolgi [6] = assay: Radio curative antimalarial activity against Plasmodium cynomolgi in rhesus monkey at 0.25 mg/kg (base/day) peroral dose; cured 5 of 6; conditions: route oral
Mus musculus [7] = assay: Antimalarial activity against Plasmodium berghei in mice (Mus musculus) at 5 mg/kg dose administered subcutaneously; active; conditions: route subcutaneous; method in brief: as §1
Plasmodium cynomolgi [8] = assay: Radio curative antimalarial activity against Plasmodium cynomolgi in Rhesus monkey at 0.25 mg/kg (base/day) peroral dose; cured 0 of 3; conditions: route oral
Mus musculus [9] = assay: Antimalarial activity against Plasmodium berghei in mice (Mus musculus) at 40 mg/kg dose administered subcutaneously; active; conditions: route subcutaneous; method in brief: as §1
Mus musculus [10] = assay: Antimalarial activity against Plasmodium berghei in mice (Mus musculus) at 10 mg/kg dose administered subcutaneously; active; conditions: route subcutaneous; method in brief: as §1
Plasmodium cynomolgi [11] = assay: Radio curative antimalarial activity against Plasmodium cynomolgi in rhesus monkey at 0.75 mg/kg (base/day) peroral dose; cured 0 of 3; conditions: route oral
Mus musculus [12] = assay: Antimalarial activity against Plasmodium berghei in mice (Mus musculus) at 20 mg/kg dose administered subcutaneously; active; conditions: route subcutaneous; method in brief: as §1
Plasmodium cynomolgi [13] = assay: Radio curative antimalarial activity against Plasmodium cynomolgi in rhesus monkey at 0.25 mg/kg (base/day) peroral dose; cured 1 of 4; conditions: route oral
Plasmodium cynomolgi [14] = assay: Radio curative antimalarial activity against Plasmodium cynomolgi in rhesus monkey at 0.75 mg/kg (base/day) peroral dose; cured 3 of 3; conditions: route oral
Mus musculus [15] = assay: Antimalarial activity against Plasmodium berghei in mice (Mus musculus) at 40 mg/kg dose administered subcutaneously; cure/1 toxic; conditions: route subcutaneous; method in brief: as §1
Mus musculus [16] = assay: Antimalarial activity against Plasmodium berghei in mice (Mus musculus) at 20 mg/kg dose administered subcutaneously; cure and active at 1.25 mg/kg; method in brief: as §1
Mus musculus [17] = assay: Antimalarial activity against Plasmodium berghei in mice (Mus musculus) at 20 mg/kg dose administered subcutaneously; active/1 toxic; conditions: route subcutaneous; method in brief: as §1
Plasmodium cynomolgi [18] = assay: Radio curative antimalarial activity against Plasmodium cynomolgi in rhesus monkey at 0.25 mg/kg (base/day) peroral dose; cured 2 of 2; conditions: route oral
Mus musculus [19] = assay: Antimalarial activity against Plasmodium berghei in mice (Mus musculus) at 40 mg/kg dose administered subcutaneously; active/1 toxic; conditions: route subcutaneous; method in brief: as §1
Plasmodium cynomolgi [20] = assay: Radio curative antimalarial activity against Plasmodium cynomolgi in rhesus monkey at 0.25 mg/kg (base/day) peroral dose; cured 0 of 2; conditions: route oral
Plasmodium cynomolgi [21] = assay: Radio curative antimalarial activity against Plasmodium cynomolgi in rhesus monkey at 0.75 mg/kg (base/day) peroral dose; cured 4 of 4; conditions: route oral
Plasmodium cynomolgi [22] = assay: Radio curative antimalarial activity against Plasmodium cynomolgi in rhesus monkey at 0.5 mg/kg (base/day) peroral dose; cured 10 of 12; conditions: route oral
Mus musculus [23] = assay: Antimalarial activity against Plasmodium berghei in mice (Mus musculus) at 40 mg/kg dose administered subcutaneously; conditions: route subcutaneous; method in brief: as §1
Mus musculus [24] = assay: Antimalarial activity against Plasmodium berghei in mice (Mus musculus) at 80 mg/kg dose administered subcutaneously; active; conditions: route subcutaneous; method in brief: as §1
Mus musculus [25] = assay: Antimalarial activity against Plasmodium berghei in mice (Mus musculus) at 320 mg/kg dose administered subcutaneously; toxic; conditions: route subcutaneous; method in brief: as §1
Plasmodium cynomolgi [26] = assay: Radio curative antimalarial activity against Plasmodium cynomolgi in rhesus monkey at 0.25 mg/kg (base/day) peroral dose; cured 2 of 4; conditions: route oral
Mus musculus [27] = assay: Antimalarial activity against Plasmodium berghei in mice (Mus musculus) at 40 mg/kg dose administered subcutaneously; active/3 toxic; conditions: route subcutaneous; method in brief: as §1
Plasmodium cynomolgi [28] = assay: Radio curative antimalarial activity against Plasmodium cynomolgi in rhesus monkey at 0.75 mg/kg (base/day) peroral dose;cured 3 of 5; conditions: route oral
Mus musculus [29] = assay: Antimalarial activity against Plasmodium berghei in mice (Mus musculus) at 20 mg/kg dose administered subcutaneously; conditions: route subcutaneous; method in brief: as §1
Mus musculus [30] = assay: Antimalarial activity against Plasmodium berghei in mice (Mus musculus) at 80 mg/kg dose administered subcutaneously; conditions: route subcutaneous; method in brief: as §1
Plasmodium cynomolgi [31] = assay: Radio curative antimalarial activity against Plasmodium cynomolgi in rhesus monkey at 0.25 mg/kg (base/day) peroral dose; cured 8 of 14; conditions: route oral
Mus musculus [32] = assay: Antimalarial activity against Plasmodium berghei in mice (Mus musculus) at 320 mg/kg dose administered subcutaneously; active; conditions: route subcutaneous; method in brief: as §1
Mus musculus [33] = assay: Antimalarial activity against Plasmodium berghei in mice (Mus musculus) at 640 mg/kg dose administered subcutaneously; cure/1toxic; conditions: route subcutaneous; method in brief: as §1
Mus musculus [34] = assay: Antimalarial activity against Plasmodium berghei in mice (Mus musculus) at 160 mg/kg dose administered subcutaneously; active; conditions: route subcutaneous; method in brief: as §1
Plasmodium cynomolgi [35] = assay: Radio curative antimalarial activity against Plasmodium cynomolgi in rhesus monkey at 0.75 mg/kg (base/day) peroral dose; cured 1 of 1; conditions: route oral
Plasmodium cynomolgi [36] = assay: Radio curative antimalarial activity against Plasmodium cynomolgi in rhesus monkey at 0.5 mg/kg (base/day) peroral dose; cured 13 of 14; conditions: route oral
Plasmodium cynomolgi [37] = assay: Radio curative antimalarial activity against Plasmodium cynomolgi in Rhesus monkey at 0.125 mg/kg(base/day) peroral dose; Cured 11 of 13; conditions: route oral
Plasmodium cynomolgi [38] = assay: Radio curative antimalarial activity against Plasmodium cynomolgi in rhesus monkey at 0.0625 mg/kg(base/day) peroral dose; Cured 0 of 5; conditions: route oral
Plasmodium cynomolgi [39] = assay: Radio curative antimalarial activity against Plasmodium cynomolgi in rhesus monkey at 0.25 mg/kg (base/day) peroral dose; cured 3 of 4; conditions: route oral
Mus musculus [40] = assay: Antimalarial activity against Plasmodium berghei in mice (Mus musculus) at 160 mg/kg dose administered subcutaneously; active/1 toxic; conditions: route subcutaneous; method in brief: as §1
Mus musculus [41] = assay: Antimalarial activity against Plasmodium berghei in mice (Mus musculus) at 320 mg/kg dose administered subcutaneously; active/4 toxic; conditions: route subcutaneous; method in brief: as §1
Plasmodium cynomolgi [42] = assay: Radio curative antimalarial activity against Plasmodium cynomolgi in rhesus monkey at 0.25 mg/kg (base/day) peroral dose; cured 0 of 3; conditions: route oral
Mus musculus [43] = assay: Antimalarial activity against Plasmodium berghei in mice (Mus musculus) at 160 mg/kg dose administered subcutaneously; conditions: route subcutaneous; method in brief: as §1
Mus musculus [44] = assay: Antimalarial activity against Plasmodium berghei in mice (Mus musculus) at 640 mg/kg dose administered subcutaneously; conditions: route subcutaneous; method in brief: as §1
Mus musculus [45] = assay: Antimalarial activity against Plasmodium berghei in mice (Mus musculus) at 320 mg/kg dose administered subcutaneously; active/3 toxic; conditions: route subcutaneous; method in brief: as §1
Plasmodium cynomolgi [46] = assay: Radio curative antimalarial activity against Plasmodium cynomolgi in rhesus monkey at 0.75 mg/kg (base/day) peroral dose; cured 0 of 2; conditions: route oral
Plasmodium cynomolgi [47] = assay: Radio curative antimalarial activity against Plasmodium cynomolgi in Rhesus monkey at 0.0625 mg/kg(base/day) peroral dose; Cured 0 of 2; conditions: route oral
Plasmodium cynomolgi [48] = assay: Radio curative antimalarial activity against Plasmodium cynomolgi in rhesus monkey at 0.75 mg/kg (base/day) peroral dose; cured 4 of 5; conditions: route oral
Plasmodium cynomolgi [49] = assay: Radio curative antimalarial activity against Plasmodium cynomolgi in rhesus monkey at 0.25 mg/kg (base/day) peroral dose; cured 4 of 4; conditions: route oral
Plasmodium cynomolgi [50] = assay: Radio curative antimalarial activity against Plasmodium cynomolgi in rhesus monkey at 0.125 mg/kg(base/day) peroral dose; Cured 6 of 10; conditions: route oral

## COc1cc(NCCCC(C)N)c2nccc(C)c2c1OC (stereo not given)
Mus musculus [1]
  Delta MST: 5 days
Mus musculus [2]
  Delta MST: 11.4 days
Mus musculus [3]
  number of mice died of toxicity: 5 mice
Mus musculus [4]
  Delta MST: 5 days
Plasmodium cynomolgi [5]
  Cured animals: 1
Plasmodium cynomolgi [6]
  Cured animals: 5

## CCC(CCCN)Nc1cc2c(c3c(C)ccnc13)OCCO2 (stereo not given)
Mus musculus [1]
  Delta MST: 5 days
Mus musculus [7]
  Delta MST: 7.8 days
Plasmodium cynomolgi [8]
  Cured animals: 0
Mus musculus [9]
  Delta MST: 7.6 days
Mus musculus [10]
  Delta MST: 7.6 days
Plasmodium cynomolgi [11]
  Cured animals: 0
Mus musculus [12]
  Delta MST: 7.2 days
Mus musculus [4]
  Delta MST: 5 days

## COc1cc(NC(C)CCCCN)c2nccc(C)c2c1OC (stereo not given)
Mus musculus [1]
  Delta MST: 5 days
Plasmodium cynomolgi [13]
  Cured animals: 1
Plasmodium cynomolgi [14]
  Cured animals: 3
Mus musculus [15]
  number of mice cured: 1 mice
Mus musculus [16]
  Delta MST: 3 days
Mus musculus [4]
  Delta MST: 5 days

## COc1cc(NCCCCC(C)N)c2nccc(C)c2c1OC (stereo not given)
Mus musculus [17]
  Delta MST: 7.5 days
Plasmodium cynomolgi [18]
  Cured animals: 2
Mus musculus [1]
  Delta MST: 5 days
Plasmodium cynomolgi [14]
  Cured animals: 3
Mus musculus [19]
  Delta MST: 8.7 days
Mus musculus [4]
  Delta MST: 5 days

## COc1cc(NC(C)CCCN)c2ncccc2c1 (stereo not given) [PRIMAQUINE]
Plasmodium cynomolgi [20]
  Cured animals: 0
Mus musculus [1]
  Delta MST: 2 days
Plasmodium cynomolgi [21]
  Cured animals: 4
Plasmodium cynomolgi [22]
  Cured animals: 10
Mus musculus [23]
  Delta MST: 5 days
Mus musculus [24]
  Delta MST: 9.4 days
Mus musculus [25]
  Delta MST: 5 days
Mus musculus [4]
  Delta MST: 5 days

## COc1cc(NC(C)CCCN)c2nc(C)cc(C)c2c1OC (stereo not given)
Plasmodium cynomolgi [26]
  Cured animals: 2
Mus musculus [27]
  Delta MST: 6.3 days
Mus musculus [1]
  Delta MST: 5 days
Plasmodium cynomolgi [28]
  Cured animals: 3
Mus musculus [4]
  Delta MST: 5 days
Mus musculus [29]
  Delta MST: 4.9 days

## COc1cc(NC(C)CCCN)c2nccc(C)c2c1 (stereo not given)
Mus musculus [30]
  Delta MST: 5.5 days
Plasmodium cynomolgi [31]
  Cured animals: 8
Mus musculus [32]
  Delta MST: 10.1 days
Mus musculus [33]
  Delta MST: 3 days
Mus musculus [34]
  Delta MST: 9.1 days
Mus musculus [23]
  Delta MST: 4.9 days
Plasmodium cynomolgi [35]
  Cured animals: 1
Mus musculus [29]
  Delta MST: 3.1 days
Plasmodium cynomolgi [36]
  Cured animals: 13

## COc1cc(NC(C)CCCN)c2nccc(C)c2c1OC (stereo not given)
Plasmodium cynomolgi [37]
  Cured animals: 11
Plasmodium cynomolgi [38]
  Cured animals: 0
Plasmodium cynomolgi [39]
  Cured animals: 3
Mus musculus [9]
  Delta MST: 7.1 days
Mus musculus [24]
  Delta MST: 8.9 days
Mus musculus [40]
  Delta MST: 9.9 days
Mus musculus [4]
  Delta MST: 5 days
Mus musculus [29]
  Delta MST: 5.7 days
Plasmodium cynomolgi [5]
  Cured animals: 1
Mus musculus [41]
  Delta MST: 11.9 days

## Cc1ccnc2c(NC(C)CCCN)cc3c(c12)OCCO3 (stereo not given)
Mus musculus [1]
  Delta MST: 5 days
Plasmodium cynomolgi [42]
  Cured animals: 0
Mus musculus [7]
  Delta MST: 6.7 days
Mus musculus [10]
  Delta MST: 8.3 days
Plasmodium cynomolgi [11]
  Cured animals: 0
Mus musculus [3]
  number of mice died of toxicity: 5 mice
Mus musculus [12]
  Delta MST: 11.1 days
Mus musculus [4]
  Delta MST: 5 days

## Cc1ccnc2c(NC(C)CCCN)cc3c(c12)OCO3 (stereo not given)
Mus musculus [43]
  Delta MST: 0.1 days
Mus musculus [44]
  Delta MST: 0.3 days
Mus musculus [23]
  Delta MST: 0.1 days

## CCC(CCCN)Nc1cc2c(c3c(C)ccnc13)OCO2 (stereo not given)
Mus musculus [43]
  Delta MST: 0.5 days
Mus musculus [44]
  Delta MST: 0.9 days
Plasmodium cynomolgi [42]
  Cured animals: 0
Mus musculus [23]
  Delta MST: 0.5 days
Plasmodium cynomolgi [11]
  Cured animals: 0

## COc1cc(NCCCC(C)N)c2ncccc2c1OC (stereo not given)
Mus musculus [30]
  Delta MST: 5.1 days
Plasmodium cynomolgi [20]
  Cured animals: 0
Mus musculus [34]
  Delta MST: 7.3 days
Mus musculus [45]
  Delta MST: 9.9 days
Mus musculus [23]
  Delta MST: 3.1 days
Mus musculus [4]
  Delta MST: 5 days
Mus musculus [29]
  Delta MST: 1.3 days
Plasmodium cynomolgi [46]
  Cured animals: 0

## CCC(CCCN)Nc1cc(OC)c(OC)c2c(C)ccnc12 (stereo not given)
Mus musculus [1]
  Delta MST: 5 days
Plasmodium cynomolgi [47]
  Cured animals: 0
Plasmodium cynomolgi [48]
  Cured animals: 4
Mus musculus [23]
  Delta MST: 0.1 days
Plasmodium cynomolgi [49]
  Cured animals: 4
Mus musculus [4]
  Delta MST: 5 days
Plasmodium cynomolgi [50]
  Cured animals: 6
